PostGolgi yeast: growth inhibition of a yeast mutant, post-Golgi transport screen | inhibition, % at 10 µM | 0.9% of 98,000 active | post-Golgi transport phenotypic cell assay;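 also: yeast cells grown in 1536-well plates; yeast grown about 18 h at 30C before absorbance read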
PLK1 inh: inhibitors of human PLK1 kinase; recombinant PLK1 kinase, TR-FRET peptide phosphorylation; AID 619; 0.53% of 97,000 active; inhibition, % at 10 µM;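 active = inhibition of 50% or more in the single-concentration screen; inactive = inhibition below 50%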;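 also: 0% = DMSO max control and 100% = H-89 dihydrochloride min control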
EphB4 antag: EphB4-ephrin-B2 interaction antagonism. P54760. EphB4 LBD / TNYL-RAW-Alexa532 peptide, fluorescence polarization. inhibition, % at 7 µM. 0.15% of 97,000 active;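 active = inhibition above the screen-wide mean inhibition plus 3 SD, cut at about 15% in these data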;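 also: 0% = DMSO wells and 100% = excess unlabeled TNYL-RAW peptide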
Target sequence (P54760 whole entry, looked up, the tested form may be a part): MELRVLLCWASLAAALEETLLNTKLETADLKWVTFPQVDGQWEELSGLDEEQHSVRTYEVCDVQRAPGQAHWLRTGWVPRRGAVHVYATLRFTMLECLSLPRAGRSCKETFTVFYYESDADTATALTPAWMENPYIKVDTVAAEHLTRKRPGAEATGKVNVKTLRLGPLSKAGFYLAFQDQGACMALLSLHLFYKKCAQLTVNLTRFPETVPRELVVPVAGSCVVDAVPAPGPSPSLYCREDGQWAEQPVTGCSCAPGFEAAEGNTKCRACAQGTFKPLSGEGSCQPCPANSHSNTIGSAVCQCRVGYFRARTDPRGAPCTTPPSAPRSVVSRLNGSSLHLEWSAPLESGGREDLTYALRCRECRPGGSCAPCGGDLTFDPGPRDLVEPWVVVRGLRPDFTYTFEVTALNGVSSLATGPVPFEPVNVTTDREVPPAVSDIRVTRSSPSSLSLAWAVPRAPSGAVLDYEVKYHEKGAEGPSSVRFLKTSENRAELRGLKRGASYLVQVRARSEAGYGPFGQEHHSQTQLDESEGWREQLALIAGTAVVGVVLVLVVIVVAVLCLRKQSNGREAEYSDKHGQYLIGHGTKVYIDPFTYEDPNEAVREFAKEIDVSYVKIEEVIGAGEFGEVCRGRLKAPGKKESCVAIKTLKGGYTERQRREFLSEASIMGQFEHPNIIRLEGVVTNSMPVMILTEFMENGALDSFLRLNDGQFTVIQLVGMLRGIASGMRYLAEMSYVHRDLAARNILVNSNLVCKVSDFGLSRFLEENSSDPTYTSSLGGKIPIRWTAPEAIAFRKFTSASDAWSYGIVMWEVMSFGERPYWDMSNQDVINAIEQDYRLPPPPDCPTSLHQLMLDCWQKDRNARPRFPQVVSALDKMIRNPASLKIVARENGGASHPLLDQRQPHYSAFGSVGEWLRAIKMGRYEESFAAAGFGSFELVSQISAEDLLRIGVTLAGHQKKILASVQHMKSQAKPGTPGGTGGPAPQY
PLK1 PBD inh: blocks phosphopeptide binding to human Plk1 polo box domain; Plk1 PBD phosphopeptide binding, fluorescence polarization; inhibition, %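 (tested at about 20 µM)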; 0.13% of 97,000 active; in the data active = inhibition above about 34%, passing the limit was not always enough
PostGolgi ctrl: growth of the yeast control strain, post-Golgi counter-screen; efflux-deficient yeast background strain, growth absorbance A615, 16 h; AID 738; inhibition, % at 10 µM; 5% of 98,000 active
Rev-RRE block: HIV Rev-RRE protein-RNA interaction inhibition; P05866; Rev peptide-RRE RNA binding, FRET; inhibition, % at 8 µM; 0.79% of 97,000 active; AID 704;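 active = inhibition above the screen-wide mean plus 3 SD, cut at about 35% in these data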;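 also: 0% = median DMSO wells and 100% = median Neomycin B control wells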
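Assay system: labelled RRE RNA duplex and labelled Rev peptide / Medium: HEPES pH 7.5 salt buffer with EDTA / Reagent: labelled Rev peptide / Schedule: 5 + 15 min at 25 °C / Signal: FRET, excitation 480 nm, emission 540 nm donor and 671 nm acceptor / Benchmarks: DMSO and neomycin B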
An asterisk follows results filed as active; x = no result shown; [ ] = another dose, or the depositor's remark. An excerpt weighted towards active compounds, which were near 6.4% of everything screened. Rule as the data show it, unless noted: active = inhibition above about 30%; inactive = the rest.

SMILES | PostGolgi yeast | PLK1 inh | EphB4 antag | PLK1 PBD inh | PostGolgi ctrl | Rev-RRE block
CC1CN=C(c2cccn2Cc2ccc(F)cc2Cl)O1 (centres undefined) | 11 | -7 | 2 | -27 | 32* | 10
CC(=O)[C@@H]1[C@@H]2C(=O)N(c3ccc(F)c(Cl)c3)C(=O)[C@@H]2C2c3ccccc3C=CN21 (some centres undefined) | 1 | x | x | x | 15 | x
CC(=O)c1c(C(C)=O)c(C)n(NC(=O)c2ccccc2Cl)c1C | -3 | -8 | 7 | -7 | 7 | 9
Cc1ccc2oc(-c3ccc(NC(=O)c4cccnc4)cc3)nc2c1 | -7 | 2 | -4 | -1 | 66* | -2
COc1ccc(C(=O)NC(C)c2nnc(SCc3ccc(Cl)c(Cl)c3)n2C)cc1 (centres undefined) | 33* | -14 | -3 | -18 | 10 | 10
O=C(CCN1CCc2ccccc2C1)Nc1ccccc1F | 2 | 0 | 1 | -9 | -1 | 5
C=CCn1c(SCc2c(C)noc2C)nnc1C1COc2ccccc2O1 (centres undefined) | -1 | -6 | 12 | 16 | 19 | 6
N#C/C(=C\c1ccccc1)c1nc2ncccc2[nH]1 | 0 | 14 | 4 | -13 | -11 | 10
N#CC1=C(N)N(c2ccccc2)C2=C(C(=O)CCC2)C1c1cccs1 (centres undefined) | -8 | -12 | -5 | -34 | 7 | 16
CCn1c(SCC(=O)Nc2ccc3c(c2)OCO3)nc2c(c1=O)SC(C)C2 (centres undefined) | 6 | -11 | -2 | 10 | 74* | -1
O=S(=O)(Nc1nc2ccccc2nc1Nc1ccc2c(c1)OCCO2)c1cccs1 | -1 | x | x | x | 19 | x
Cc1sc2nc(CN(C(=O)c3cccs3)C3CCCC3)[nH]c(=O)c2c1C | 0 | -15 | 2 | 6 | 34* | 7
CN(Cc1ccccc1)Cc1nc2c(c(=O)n(C)c(=O)n2C)n1Cc1ccccc1Cl | 1 | 8 | 6 | -14 | 40* | 3
Oc1c(Cl)cc(Cl)cc1C=Nc1ccc2c(c1)OCCO2 | 0 | 8 | 6 | -3 | 9 | 46*
COc1ccc(Cl)c(NCCC(=O)O)c1 | 0 | -3 | 2 | -24 | -6 | -1
Cc1ccc(OCC(=O)OCC(=O)c2c(N)n(C)c(=O)n(C)c2=O)cc1C | -7 | 8 | 4 | -32 | 7 | 10
C=CCn1c(Cc2cccs2)nnc1SCC(=O)c1cccc(Br)c1 | 1 | -3 | -1 | -19 | 6 | 7
S=c1sc2c(N3CCOCC3)ncnc2n1-c1ccccc1 | -2 | 62* | 0 | 21 | 1 | 2
Cc1ccccc1C1C(C#N)=C2N=C(N)c3c(sc4c3CCCCC4)N2C2=C1C(=O)CCC2 (centres undefined) | -4 | -16 | -6 | -8 | -1 | 66*
C=CCc1ccccc1OCC(O)CN(CC)CC (centres undefined) | -5 | 0 | -5 | -9 | 8 | 9
Cc1oc2c(cc(NS(=O)(=O)c3cccs3)c3ccccc32)c1C(=O)OC(C)C | x | -12 | 4 | 5 | x | 12
CCc1cc(N2CCOCC2)cc2c1[nH]c1ccccc12 | -11 | -17 | 2 | 2 | 36* | 2
COC(C)(C)[C@]12CC(O)(c3ccccc3)ON1[C@H]1CCCCC1N2O (some centres undefined) | 1 | -14 | 7 | -2 | 32* | 4
Cc1ccc(-c2[nH]nc(N)c2N=Nc2ccccc2C)cc1 | 54* | 10 | -6 | 18 | 63* | 12
COc1ccc(S(=O)(=O)C(C#N)c2nc3ccccc3nc2N2CCCC(C)C2)cc1 (centres undefined) | -7 | -15 | 0 | -32 | 10 | 38*
SMILES | PostGolgi yeast | PLK1 inh | EphB4 antag | PLK1 PBD inh | PostGolgi ctrl | Rev-RRE block
COC(=O)c1ccccc1NC(=O)N1CCN(S(=O)(=O)c2ccc(Cl)cc2)CC1 | 3 | 3 | 9 | -17 | 43* | 9
CCOc1cc(/C=C\[N+](=O)[O-])ccc1OCC(=O)Nc1ccccc1C | 39* | -6 | 3 | 23 | 7 | 13
Cc1c(C(=O)N2CCc3ccccc3C2)sc2nc(-c3ccccc3)cn12 | 5 | -1 | 4 | 18 | 47* | 2
O=C(Nc1nc2c(s1)CCCC2)c1cccs1 | -5 | 2 | -5 | -6 | 11 | -1
Cc1cc(C)c(C#N)c(SCS(=O)Cc2ccc(Cl)cc2)n1 (centres undefined) | 9 | -10 | 3 | -21 | 38* | 14
COc1cc(N2CCCC2)c(OC)cc1/C=c1/sc2nc3ccccc3n2c1=O | -3 | -40 | -16 | -262 | 0 | 133*[fluorescence artefact?]
CCOC(=O)c1oc2cc(O)c(CC)cc2c(=O)c1-c1ccc2c(c1)OCCO2 | -6 | x | x | x | 30* | x
O=C(Nc1ccc(/C=C/c2nc3ccccc3o2)cc1)c1cccc(C(F)(F)F)c1 | 2 | -11 | 4 | 32 | 0 | 16
CCOC(=O)C1=C(CN2c3ccccc3CC2C)NC(=O)NC1c1ccccc1 (centres undefined) | 1 | -14 | -2 | 5 | 33* | -5
N#Cc1ccc(CSc2nnc(-c3cccs3)n2-c2ccccc2)cc1 | -5 | -8 | -4 | 9 | 43* | 15
CCC1SC(=NC(=O)c2ccc(Cl)c(Cl)c2)NC1=O (centres undefined) | -3 | -14 | -1 | -13 | 35* | 0
Cc1cc(C)n(-c2nc(Nc3ccccc3C)nc(-n3nc(C)cc3C)n2)n1 | 8 | 0 | 4 | 0 | 53* | 7
CCCOc1ccccc1Nc1nnc(C)c(=O)[nH]1 | 2 | 11 | 1 | 8 | 12 | 8
N#C/C(=C(/O)COC(=O)CCc1ccc(S(=O)(=O)N2CCOCC2)cc1)c1nc2ccccc2[nH]1 | 1 | 2 | -1 | 4 | 1 | 45*
Cc1ccc(-n2c(C)cc(/C=c3/sc4nc5ccccc5n4c3=O)c2C)cc1 | 5 | 4 | -1 | -7 | 3 | 11
Cc1cccn2c(N)c(-c3ccccc3)nc12 | -4 | -7 | 1 | -1 | 1 | 108*[fluorescence artefact?]
CN(CC(=O)Nc1c(Cl)cccc1Cl)C(=O)CCCN1C(=O)c2ccccc2C1=O | 14 | -12 | 1 | -24 | 8 | 2
Nc1nnnn1/N=C/c1cccc(OCc2ccccc2Cl)c1 | x | -7 | -10 | 17 | x | 10
CCOc1ccc(-n2c(Cc3cc(=O)[nH]c(=O)[nH]3)nnc2SC(C)C)cc1 | -22 | -8 | -5 | -6 | 16 | 3
Cc1cc(NCCCn2ccnc2)n2ncc(-c3ccccc3)c2n1 | 19 | -11 | -4 | -8 | 38* | 1
CCCCCCCCOC(=O)C1=C(C)Nc2nnnn2C1c1cccs1 (centres undefined) | 18 | 3 | 9 | 10 | 79* | 19
O=[N+]([O-])c1cccc(/C=C/c2nc(C=Nc3ccc4ccccc4c3)c(O)o2)c1 | -3 | -17 | -3 | -8 | 12 | 49*
CCN(CC)S(=O)(=O)c1cccc2cc(C(=O)O)c(O)cc12 | 22 | -18 | 4 | -2 | 6 | 1
O=C(NCC1COc2ccccc2O1)c1ccc(Cl)cc1 (centres undefined) | 58* | -11 | 2 | 21 | 25 | -3
Cc1cccc(Oc2ncc(-c3ccc(Cl)cc3)cn2)c1C | -5 | -7 | 8 | 0 | 36* | 12
